Data as given in ChEMBL document CHEMBL4406875, “Design, synthesis and biological evaluation of amino acids-oleanolic acid conjugates as influenza virus inhibitors” (Bioorg Med Chem, 2019).

Key:
[1] = system: Influenza B virus; experiment: Antiviral activity against oseltamivir resistant Victoria lineage of Influenza B virus (B/Brisbane/60/2008) BX-35 infected in MDCK cells assessed as inhibition of virus-induced cytopathic effect measured after 45 hrs by CellTiter-Glo luminescence assay; type: functional, organism-based; settings: B/Brisbane/60/2008 BX-35, MDCK
How it was run: (§1)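 MDCK cells (5,000/well) were seeded one day before infection. Infection medium was high-glucose DMEM with 1% FBS and trypsin (1 μg/mL). Compounds were added at various concentrations and cells infected at MOI 0.1. After 45 h, viability was read by CellTiter-Glo luminescence. IC50 was taken from dose-response curves, as the mean of duplicate samples from three independent experiments.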

[2] = system: Influenza B virus; experiment: Antiviral activity against oseltamivir resistant Yamagata lineage of Influenza B virus (B/Massachusetts/2/2012) BX-51B infected in MDCK cells assessed as inhibition of virus-induced cytopathic effect measured after 45 hrs by CellTiter-Glo luminescence assay; type: functional, organism-based; settings: B/Massachusetts/02/2012 BX-51B; how it was run: as §1

CC1(C)CC[C@]2(C(=O)N[C@@H](CCCNC(=N)N)C(=O)O)CC[C@]3(C)C(=CC[C@@H]4[C@@]5(C)CC[C@H](O)C(C)(C)[C@@H]5CC[C@]43C)[C@@H]2C1
IC50 [1]: 61.6 µM | IC50 [2]: 45.8 µM

CCOC(=O)C1=C[C@@H](OC(CC)CC)[C@H](NC(C)=O)[C@@H](N)C1 [OSELTAMIVIR PHOSPHATE]
IC50 [1]: > 100 µM | IC50 [2]: > 100 µM
